Among the data in ChEMBL document CHEMBL3044622, “Effectiveness and mode of action of phosphonate inhibitors of plant glutamine synthetase” (Pest Manag Sci, 2010) are IC50, inhibition and Ki values, retold here.

A word on the IC50: it is the point on the concentration scale where inhibition reaches its midpoint. By inhibition is commonly meant the drop in the measured response relative to a control, in per cent. In general, Ki refers to a dissociation constant, usually derived from enzyme kinetics or from competition with a known ligand.

The target in assay [1] is T1, Glutamine synthetase, chloroplastic (Zea mays, UniProt P25462).
T1 sequence (P25462 whole entry): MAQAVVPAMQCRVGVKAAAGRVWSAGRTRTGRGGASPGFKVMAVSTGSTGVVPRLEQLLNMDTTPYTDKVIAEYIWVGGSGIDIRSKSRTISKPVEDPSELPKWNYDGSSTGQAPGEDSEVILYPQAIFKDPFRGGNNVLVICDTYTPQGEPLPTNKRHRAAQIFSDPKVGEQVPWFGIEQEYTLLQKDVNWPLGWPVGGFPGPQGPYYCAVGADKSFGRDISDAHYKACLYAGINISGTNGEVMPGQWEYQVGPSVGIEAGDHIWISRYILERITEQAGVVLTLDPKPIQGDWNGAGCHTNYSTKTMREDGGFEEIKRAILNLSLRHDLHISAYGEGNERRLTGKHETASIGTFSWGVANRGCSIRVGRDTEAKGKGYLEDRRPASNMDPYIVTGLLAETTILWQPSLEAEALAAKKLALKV
Kind of assay: Inhibition of Zea mays cv. Jeff (maize) leaf glutamine synthetase using L-glutamate as substrate assessed as inorganic phosphate production after 20 min by malachite green assay relative to control. Summed up:
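GS purified from three-leaf-stage maize seedling leaves by ammonium sulfate, DEAE-Sephacel, Reactive Blue flow-through and Mono-Q steps. Inhibitor adjusted to pH 7.4 with KOH, 0.001–5 mM; IC50 by probit method.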

For assay [2], the target named is T2, Glutamine synthetase, chloroplastic (Zea mays) (UniProt P25462).
T2 sequence (whole entry): T1 sequence (P25462 whole entry)
Kind of assay: Inhibition of Zea mays cv. Jeff (maize) leaf glutamine synthetase using L-glutamate as substrate assessed as inorganic phosphate production at 1 mM after 20 min by malachite green assay relative to control.

Assay [3] deals with T1, Glutamine synthetase, chloroplastic. The assay can be described thus: Un-competitive inhibition of Zea mays cv. Jeff (maize) leaf glutamine synthetase using ATP as substrate Lineweaver-Burk plot analysis. The method in brief:
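With purified maize leaf GS in the biosynthetic assay (Pi by malachite green, 35 °C), ATP was varied at seven levels from 0.2 to 1 mM with L-glutamate fixed at 50 mM. Four inhibitor levels, 0.5- to 3-fold the I50, each at least in triplicate. Lineweaver–Burk plots were used, and Ki came from Dixon replots. Values are means ± SEM.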

The target is the same in assay [4]. Kind of assay: Non-competitive inhibition of Zea mays cv. Jeff( maize) leaf glutamine synthetase using L-glutamate as substrate Lineweaver-Burk plot analysis.

Take `O=P(O)(O)C(O)c1ccccc1Cl` (centres undefined) [(2-CHLOROPHENYL)(HYDROXY)METHYLPHOSPHONIC ACID]: in assay [1], the IC50 was 6610 µM. Further, the inhibition in assay [2] came out at 27%.

Consider `NC(c1ccccc1F)P(=O)(O)O` (centres undefined) [AMINO(2-FLUOROPHENYL)METHYLPHOSPHONIC ACID], for which the IC50 in assay [1] worked out at 10100 µM. Besides, the inhibition in assay [2] is 26.7%.

With `O=P(O)(O)C(O)c1c(Cl)cccc1Cl` (centres undefined), the inhibition in assay [2] turned out to be 10.7%.

For the molecule `O=P(O)(O)C(Nc1cc(Cl)cc(Cl)c1)P(=O)(O)O` [(3,5-DICHLOROPHENYLAMINO)METHYLENEDIPHOSPHONIC ACID], the Ki in assay [3] was 6.4 µM; in assay [4] it was 7.2 µM. The IC50 in assay [1] came to 7.6 µM. Besides, the inhibition in assay [2] is 86.3%.

As to `NC(c1cccc(Cl)c1)P(=O)(O)O` (centres undefined), in assay [2], the inhibition is 8.1%.

On to `O=P(O)(O)C(O)c1ccc(Cl)cc1` (centres undefined), for which the inhibition in assay [2] stood at 8.3%.

Turning to `NC(c1ccccc1Br)P(=O)(O)O` (centres undefined) [AMINO(2-BROMOPHENYL)METHYLPHOSPHONIC ACID], the IC50 in assay [1] was found to be 4100 µM. The inhibition in assay [2] is 42.5%.

`O=P(O)(O)C(Nc1ccc(Cl)cc1)P(=O)(O)O` [(4-CHLOROPHENYLAMINO)METHYLENEDIPHOSPHONIC ACID]: the IC50 in assay [1] was 21 µM. In assay [2], the inhibition worked out at 79.1%.

On to `Cc1cc(C)cc(NC(P(=O)(O)O)P(=O)(O)O)c1` [3,5-DIMETHYLPHENYLAMINOMETHYLENEBISPHOSPHONIC ACID], for which the Ki in assay [3] worked out at 55 µM; in assay [4] it was 53 µM. In addition, in assay [1], the IC50 amounted to 56 µM. The inhibition in assay [2] was determined as 67.5%.

With `O=P(O)(O)C(Nc1ccc(Cl)c(Cl)c1)P(=O)(O)O` [3,4-DICHLOROPHENYLAMINOMETHYLENEBISPHOSPHONIC ACID], the IC50 in assay [1] amounted to 31.9 µM. Further, the inhibition in assay [2] is 73.8%.

For the molecule `O=P(O)(O)C(Nc1cccc(Cl)c1Cl)P(=O)(O)O` [2,3-DICHLOROPHENYLAMINOMETHYLENEBISPHOSPHONIC ACID], the IC50 in assay [1] was 12.8 µM. Also, the inhibition in assay [2] came to 84.9%.

On to `O=P(O)(O)C(O)c1ccc(Cl)c(Cl)c1` (centres undefined), for which the inhibition in assay [2] turned out to be 14.6%.

`NC(c1ccc(Cl)cc1Cl)P(=O)(O)O` (centres undefined) [AMINO(2,4-DICHLOROPHENYL)METHYLPHOSPHONIC ACID]: the IC50 in assay [1] came out at 2610 µM. For the same molecule, in assay [2], the inhibition was found to be 40.7%.

Take `NC(c1cccc(Cl)c1Cl)P(=O)(O)O` (centres undefined) [AMINO(2,3-DICHLOROPHENYL)METHYLPHOSPHONIC ACID]: the half-inhibitory concentration (IC50) in assay [1] worked out at 1050 µM. In addition, the inhibition in assay [2] was determined as 47.7%.

As to `O=P(O)(O)C(O)c1cccc(Cl)c1Cl` (centres undefined) [(2,3-DICHLOROPHENYL)(HYDROXY)METHYLPHOSPHONIC ACID], the IC50 in assay [1] was 1160 µM. In addition, in assay [2], the inhibition came to 47.2%.

With `NC(c1ccccc1Cl)P(=O)(O)O` (centres undefined) [AMINO(2-CHLOROPHENYL)METHYLPHOSPHONIC ACID], the IC50 in assay [1] was found to be 5810 µM. Moreover, the inhibition in assay [2] came out at 36.3%.

For `NC(c1cccc(F)c1)P(=O)(O)O` (centres undefined), the inhibition in assay [2] is 7.9%.

Consider `COc1cccc(C(N)P(=O)(O)O)c1OC` (centres undefined), for which the inhibition in assay [2] is -1.2%.

With `O=P(O)(O)C(O)c1ccc(Cl)cc1Cl` (centres undefined) [(2,4-DICHLOROPHENYL)(HYDROXY)METHYLPHOSPHONIC ACID], the IC50 in assay [1] stood at 4830 µM. In addition, the inhibition in assay [2] is 31.9%.

Consider `O=P(O)(O)C(Nc1ccc(Cl)cc1Cl)P(=O)(O)O` [2,4-DICHLOROPHENYLAMINOMETHYLENEBISPHOSPHONIC ACID], for which the IC50 in assay [1] worked out at 21.2 µM. For the same molecule, the inhibition in assay [2] was 79.7%.

For `NC(c1ccccc1)P(=O)(O)O` (centres undefined), the inhibition in assay [2] worked out at 13.6%.

Consider `O=P(O)(O)C(O)c1cccc(Cl)c1` (centres undefined), for which the inhibition in assay [2] turned out to be 12.3%.

`O=P(O)(O)C(Nc1c(Cl)cccc1Cl)P(=O)(O)O` [2,6-DICHLOROPHENYLAMINOMETHYLENEBISPHOSPHONIC ACID]: the IC50 in assay [1] worked out at 15 µM. For the same molecule, the inhibition in assay [2] was found to be 81.1%.

Turning to `O=P(O)(O)C(Nc1cc(Cl)ccc1Cl)P(=O)(O)O` [2,5-DICHLOROPHENYLAMINOMETHYLENEBISPHOSPHONIC ACID], in assay [1], the 50% inhibitory concentration (IC50) is 39.2 µM. Also, in assay [2], the inhibition was 79.1%.
